Source: ChEMBL document CHEMBL1154566, “Quadranosides I-V, new triterpene glucosides from the seeds of Combretum quadrangulare” (2000)
The source made the active and inactive calls. The calls are words filed in the database; no cut-off is given here.

Legend:
Type in all cases: functional
Hepatocyte [1] = test: Hepatoprotective activity against mouse hepatocytes assessed as inhibition of D-galactosamine/TNFalpha-induced cell death at 200 uM after 18 hrs by MTT assay
Method in brief: (§1)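 Primary cultured mouse hepatocytes in Williams' E medium with 10% calf serum, penicillin G, streptomycin, 100 µM dexamethasone and 50 ng/mL insulin, seeded at 10^5 cells/well and preincubated 2 h. The medium was then replaced with fresh medium holding 0.5 mM D-GalN plus test sample.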

Hepatocyte [2] = test: Hepatoprotective activity against mouse hepatocytes assessed as inhibition of D-galactosamine/TNFalpha-induced cell death at 25 uM after 18 hrs by MTT assay; method in brief: as §1
Hepatocyte [3] = test: Hepatoprotective activity against mouse hepatocytes assessed as inhibition of D-galactosamine/TNFalpha-induced cell death at 50 uM after 18 hrs by MTT assay; method in brief: as §1
Hepatocyte [4] = test: Hepatoprotective activity against mouse hepatocytes assessed as inhibition of D-galactosamine/TNFalpha-induced cell death at 100 uM after 18 hrs by MTT assay; method in brief: as §1

Structure (SMILES) | inhibition at 200 µM (Hepatocyte [1]) [%] | inhibition at 25 µM (Hepatocyte [2]) [%] | inhibition at 50 µM (Hepatocyte [3]) [%] | inhibition at 100 µM (Hepatocyte [4]) [%] | Activity (Hepatocyte [1]) | Activity (Hepatocyte [2]) | Activity (Hepatocyte [3]) | Activity (Hepatocyte [4])
CC1=C2C3=CC[C@@H]4[C@@]5(C)C[C@@H](O)[C@H](O)[C@@](C)(CO)[C@@H]5[C@H](O)C[C@@]4(C)[C@]3(C)CC[C@@]2(C(=O)O[C@@H]2O[C@H](CO)[C@@H](O)[C@H](O)[C@H]2O)CC[C@H]1C [QUADRANOSIDE V] | 80.1 | 59.3 | 67.5 | 77.7 | – | – | – | –
COc1cc(C2Oc3cc([C@H]4Oc5cc(O)cc(O)c5C(=O)[C@@H]4O)ccc3OC2CO)ccc1O (some centres undefined) [SILIBININ] | 70.8 | 38.1 | 61.2 | 96.5 | – | – | – | –
CC1(C)CC[C@]2(C(=O)O[C@@H]3O[C@H](CO)[C@@H](O)[C@H](O)[C@H]3O)CC[C@]3(C)C(=CC[C@@H]4[C@@]5(C)C[C@@H](O)[C@H](O)[C@@](C)(CO)[C@@H]5CC[C@]43C)[C@@H]2[C@@H]1O [ARJUNGLUCOSIDE I] | 32.7 | – | 10.1 | 31.5 | – | – | – | –
Oc1cc(O)c2c(c1)O[C@H](c1cc(O)c(O)c(O)c1)[C@@H](O)C2 [GALLOCATECHIN] | 33.5 | – | 19.7 | 30.3 | – | – | – | –
C=C(C)[C@@H]1CC[C@]2(C(=O)O[C@@H]3O[C@H](CO)[C@@H](O)[C@H](O)[C@H]3O)CC[C@]3(C)[C@H](CC[C@@H]4[C@@]5(C)C[C@@H](O)[C@H](O)C(C)(C)[C@@H]5[C@H](O)C[C@]43C)[C@@H]12 [QUADRANOSIDE I] | 71.2 | 6.3 | 37.6 | 29.7 | – | – | – | –
CC1(C)CC[C@]2(C(=O)O)CC[C@]3(C)C(=CC[C@@H]4[C@@]5(C)C[C@@H](O)[C@H](O)[C@@](C)(CO)[C@@H]5CC[C@]43C)[C@@H]2[C@@H]1O [ARJUNGENIN] | 46.2 | – | 31.8 | 37 | – | – | – | –
C[C@@]1(CO)CC[C@]2(C(=O)O[C@@H]3O[C@H](CO)[C@@H](O)[C@H](O)[C@H]3O)CC[C@]3(C)C(=CC[C@@H]4[C@@]5(C)C[C@@H](O)[C@H](O)[C@@](C)(CO)[C@@H]5CC[C@]43C)[C@@H]2C1 [QUADRANOSIDE III] | 35.5 | 15.1 | 8 | 17.8 | – | – | – | –
Oc1cc(O)c2c(c1)O[C@H](c1ccc(O)c(O)c1)[C@H](O)C2 [(-)-EPICATECHIN] | 98.9 | – | 38 | 58.1 | – | – | – | –
CC1=C(C)[C@H]2C3=CC[C@@H]4[C@@]5(C)C[C@@H](O)[C@H](O)[C@@](C)(CO)[C@@H]5CC[C@@]4(C)[C@]3(C)CC[C@@]2(C(=O)O[C@@H]2O[C@H](CO)[C@@H](O)[C@H](O)[C@H]2O)CC1 | 15 | – | 8.3 | 25 | – | – | – | –
C=C(C)[C@@H]1CC[C@]2(C(=O)O[C@@H]3O[C@H](CO)[C@@H](O)[C@H](O)[C@H]3O)CC[C@]3(C)[C@H](CC[C@@H]4[C@@]5(C)C[C@@H](O)[C@H](O)[C@@](C)(CO)[C@@H]5[C@H](O)C[C@]43C)[C@@H]12 [QUADRANOSIDE II] | 83.6 | 32 | 40.9 | 46.1 | – | – | – | –
C[C@H]1[C@H](C)CC[C@]2(C(=O)O[C@@H]3O[C@H](CO)[C@@H](O)[C@H](O)[C@H]3O)CC[C@]3(C)C(=CC[C@@H]4[C@@]5(C)C[C@@H](O)[C@H](O)[C@@](C)(CO)[C@@H]5CC[C@]43C)[C@H]12 | – | – | – | – | inactive | inactive | inactive | inactive
